According to ChEMBL document CHEMBL1781975, “Synthesis, crystal structure and antimicrobial activity of deoxybenzoin derivatives from genistein” (2008):
Values after ≈ are worked out from the molar mass of the structure shown. Active and inactive are the calls of the source. The calls are words filed in the database; no cut-off is given here.

Key:
Pseudomonas fluorescens = assay: Antibacterial activity against Pseudomonas fluorescens after 24 hrs by MTT assay; format: functional
Procedure, shortened: (§1)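 Broth microdilution MIC in Mueller-Hinton medium, compounds from a 50 mg/ml DMSO stock serially diluted in the wells. Inoculum approx. 10⁵ cfu/ml, incubated 37 °C for 24 h. MIC read visually. PBS (pH 7.4) with 2 mg/ml MTT then added, 12 h further incubation at room temperature, OD at 550 nm.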

Candida albicans = assay: Antifungal activity against Candida albicans after 48 hrs by MTT assay; format: functional, organism-based
Procedure, shortened: (§2)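 Fungi tested by microdilution in RPMI-1640 buffered with 0.165 mol/L MOPS to pH 7.0. Compounds from a 50 mg/ml DMSO stock serially diluted. Inoculum approx. 10⁵ cfu/ml, 37 °C for 48 h. MIC scored visually, then MTT (2 mg/ml in PBS) added, 12 h at room temperature, absorbance 550 nm.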

Trichophyton rubrum = assay: Antifungal activity against Trichophyton rubrum after 48 hrs by MTT assay; format: functional, organism-based; procedure, shortened: as §2
Bacillus subtilis = assay: Antibacterial activity against Bacillus subtilis after 24 hrs by MTT assay; format: functional; procedure, shortened: as §1
Escherichia coli = assay: Antibacterial activity against Escherichia coli after 24 hrs by MTT assay; format: functional; procedure, shortened: as §1
Staphylococcus aureus = assay: Antibacterial activity against Staphylococcus aureus after 24 hrs by MTT assay; format: functional; procedure, shortened: as §1
Aspergillus niger = assay: Antifungal activity against Aspergillus niger after 48 hrs by MTT assay; format: functional, organism-based; procedure, shortened: as §2

Structure (SMILES) | MIC (Pseudomonas fluorescens) | MIC (Candida albicans) | MIC (Trichophyton rubrum) | MIC (Bacillus subtilis) | MIC (Escherichia coli) | MIC (Staphylococcus aureus) | MIC (Aspergillus niger)
O=C(Cc1ccc(OCCCBr)cc1)c1c(O)cc(OCCCBr)cc1OCCCBr | > 50 µg/mL | inactive | inactive | 25 µg/mL (≈ 40.1 µM) | 25 µg/mL (≈ 40.1 µM) | > 50 µg/mL | inactive
O=C(Cc1ccc(O)cc1)c1c(O)cc(O)cc1O | > 50 µg/mL | inactive | inactive | 40.5 µg/mL (≈ 156 µM) | 42.5 µg/mL (≈ 163 µM) | > 50 µg/mL | inactive
NC[C@H]1O[C@H](O[C@H]2[C@H](O)[C@@H](O[C@H]3O[C@H](CO)[C@@H](O)[C@H](N)[C@H]3O)[C@H](N)C[C@@H]2N)[C@H](O)[C@@H](O)[C@@H]1O [KANAMYCIN] | 3.9 µg/mL (≈ 8.05 µM) |  |  | 1 µg/mL (≈ 2.06 µM) | 0.45 µg/mL (≈ 0.929 µM) | 1 µg/mL (≈ 2.06 µM) | 
O=C(Cc1ccc(OCCCBr)cc1)c1c(OCCCBr)cc(OCCCBr)c(Cc2c(OCCCBr)cc(OCCCBr)c(C(=O)Cc3ccc(OCCCBr)cc3)c2O)c1O | > 50 µg/mL | inactive | inactive | 6.25 µg/mL (≈ 4.97 µM) | 17.5 µg/mL (≈ 13.9 µM) | > 50 µg/mL | inactive
COc1ccc(CC(=O)c2c(OC)cc(OC)c(Cc3c(OC)cc(OC)c(C(=O)Cc4ccc(OC)cc4)c3O)c2O)cc1 | > 50 µg/mL | inactive | inactive | 31.5 µg/mL (≈ 51.1 µM) | 38.5 µg/mL (≈ 62.4 µM) | > 50 µg/mL | inactive
COc1ccc(CC(=O)c2c(O)cc(OC)cc2OC)cc1 | > 50 µg/mL | inactive | inactive | > 50 µg/mL | > 50 µg/mL | > 50 µg/mL | inactive
O=C(Cc1ccc(OCCBr)cc1)c1c(O)cc(OCCBr)cc1OCCBr | > 50 µg/mL | inactive | inactive | 30.5 µg/mL (≈ 52.5 µM) | 36.5 µg/mL (≈ 62.8 µM) | > 50 µg/mL | inactive
CC(=O)N1CCN(c2ccc(OCC3COC(Cn4ccnc4)(c4ccc(Cl)cc4Cl)O3)cc2)CC1 (stereo not given) [KETOCONAZOLE] | > 50 µg/mL |  |  | > 50 µg/mL | > 50 µg/mL | > 50 µg/mL | 
O=C(O)COc1ccc(CC(=O)c2c(OCC(=O)O)cc(OCC(=O)O)c(Cc3c(OCC(=O)O)cc(OCC(=O)O)c(C(=O)Cc4ccc(OCC(=O)O)cc4)c3O)c2O)cc1 | > 50 µg/mL | inactive | inactive | 12.5 µg/mL (≈ 14.2 µM) | 25 µg/mL (≈ 28.4 µM) | > 50 µg/mL | inactive
O=C(O)COc1ccc(CC(=O)c2c(O)cc(OCC(=O)O)cc2OCC(=O)O)cc1 | > 50 µg/mL | inactive | inactive | 45.5 µg/mL (≈ 105 µM) | 48.5 µg/mL (≈ 112 µM) | > 50 µg/mL | inactive
CC1(C)S[C@@H]2[C@H](NC(=O)Cc3ccccc3)C(=O)N2[C@H]1C(=O)O [PENICILLIN G] | > 50 µg/mL |  |  | 7.8 µg/mL (≈ 23.3 µM) | > 50 µg/mL | 2 µg/mL (≈ 5.98 µM) | 
O=c1c(-c2ccc(O)cc2)coc2cc(O)cc(O)c12 [GENISTEIN] | > 50 µg/mL | inactive | inactive | > 50 µg/mL | > 50 µg/mL | > 50 µg/mL | inactive
